As usually defined, the Ki is the equilibrium dissociation constant of an inhibitor or competing ligand from its target. Usually pIC50 stands for the negative decadic logarithm of the IC50, by convention in mol/L. As usually defined, the bioavailability is the share of a dose that reaches the circulation, judged against a reference dose that is usually intravenous. Read a high bioavailability as much systemic uptake. In general, Kp refers to tissue or fluid exposure divided by exposure in the circulation. In general, AUC(0-inf) refers to total exposure, with the tail of the curve extrapolated. Low readings indicate less exposure, high ones more exposure. The Cmax is the maximum level reached in the sampled fluid or tissue. A word on the clearance: it is the rate of elimination divided by the concentration. Low values mean a low capacity for elimination, high ones a high capacity for elimination.

In data set [1] the target is T1, Orexin receptor type 2 (Homo sapiens, UniProt O43614).
T1 sequence (O43614 whole entry): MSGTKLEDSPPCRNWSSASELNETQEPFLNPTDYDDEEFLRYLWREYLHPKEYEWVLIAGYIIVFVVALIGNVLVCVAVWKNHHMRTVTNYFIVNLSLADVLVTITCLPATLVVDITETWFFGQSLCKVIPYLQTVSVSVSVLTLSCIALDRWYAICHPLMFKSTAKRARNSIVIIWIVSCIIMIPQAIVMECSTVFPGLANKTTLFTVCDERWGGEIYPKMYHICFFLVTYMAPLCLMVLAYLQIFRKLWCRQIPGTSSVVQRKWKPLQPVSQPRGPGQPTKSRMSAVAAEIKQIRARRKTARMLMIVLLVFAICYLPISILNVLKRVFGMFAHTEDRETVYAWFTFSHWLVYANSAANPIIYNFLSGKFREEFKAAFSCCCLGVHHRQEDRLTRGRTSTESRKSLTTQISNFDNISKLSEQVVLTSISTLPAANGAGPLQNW
As to the kind of experiment: Antagonist activity at human OX2 receptor expressed in HEK cells assessed as inhibition of orexin A-induced Ca2+ accumulation after 1 hr by Fluo-4-AM staining-based FLIPR assay. The class given is functional, cell-based, HEK293. The essentials: (§1)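 Recombinant CHO or HEK cells expressing human OX1R or OX2R, serum-deprived overnight in HEPES buffer pH 7.4 with 1% BSA. Cells were loaded with 2 μM Fluo4-AM plus 0.1 mM probenecid for 1 h. Compound (up to eight concentrations, usually 10⁻⁹–10⁻⁵ M) was added first, then submaximal orexin A 1 h later. Curves run in triplicate; pKi from IC50 by Cheng–Prusoff.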

The target in data set [2] is T2, Orexin/Hypocretin receptor type 1 (Homo sapiens, UniProt O43613).
T2 sequence (O43613 whole entry): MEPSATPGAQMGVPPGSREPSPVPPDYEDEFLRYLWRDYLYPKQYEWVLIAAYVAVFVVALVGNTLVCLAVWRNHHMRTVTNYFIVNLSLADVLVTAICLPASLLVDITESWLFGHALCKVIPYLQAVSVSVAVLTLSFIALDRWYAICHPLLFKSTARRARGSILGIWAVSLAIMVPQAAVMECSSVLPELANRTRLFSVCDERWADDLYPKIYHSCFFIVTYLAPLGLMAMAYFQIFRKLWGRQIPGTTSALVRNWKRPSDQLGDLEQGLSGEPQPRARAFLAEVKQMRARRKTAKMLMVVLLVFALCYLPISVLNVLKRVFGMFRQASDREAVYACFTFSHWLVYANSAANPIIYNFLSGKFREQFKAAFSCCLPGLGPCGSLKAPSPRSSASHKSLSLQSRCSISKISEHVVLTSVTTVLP
Description: Antagonist activity at human OX1 receptor expressed in CHO cells assessed as inhibition of orexin A-induced Ca2+ accumulation after 1 hr by Fluo-4-AM staining-based FLIPR assay. The class given is functional, cell-based. Particulars: for pIC50: cho. The essentials: as §1

The nature of data set [3]: Oral bioavailability in C57BL/6 mouse blood at 3 mg/kg. The class given is ADME, organism-based. A digest of the protocol: (§2)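 Cassette PK in male C57BL/6 mice (20–30 g), up to five test compounds plus one reference. Iv 1 mg/kg in NMP/blank plasma 10/90 v/v, 5 mL/kg, saphenous vein. Oral 3 mg/kg suspended in 0.5% w/v carboxymethylcellulose in water/Tween 80 (99.5/0.5), 10 mL/kg gavage. Blood sampled 5 min (iv) or 15 min (po) to 24 h, n = 3 per time point, measured by LC/MS/MS.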

A short description of data set [4]: Ratio of drug level in brain to blood in C57BL/6 mouse at 3 mg/kg, po after 15 mins. It is filed as ADME, organism-based. More on the design: dose 3 mg/kg, route oral. The essentials: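 Male C57BL/6 mice (20–30 g), cassette dosing of up to five compounds plus a reference. Blood and brain collected 15 min post-dose, n = 3. Brain homogenised in 2 mM KH2PO4 and extracted with acetonitrile. LC/MS/MS quantitation; mean brain/blood ratio.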

A short description of data set [5]: AUC (infinity) in C57BL/6 mouse blood at 3 mg/kg, po. The class given is ADME, organism-based. More on the design: time infinity, dose 3 mg/kg, route oral. A digest of the protocol: as §2
A short description of data set [6]: Cmax in C57BL/6 mouse blood at 3 mg/kg, po. The class given is ADME, organism-based. More on the design: dose 3 mg/kg, route oral. A digest of the protocol:
as §2

Data set [7] in a line: Total blood clearance in C57BL/6 mouse at 1 mg/kg, iv. The class given is ADME, organism-based. More on the design: dose 1 mg/kg, route intravenous. A digest of the protocol: as §2
The nature of data set [8]: Volume of distribution at steady state in C57BL/6 mouse at 1 mg/kg, iv. The class given is ADME, organism-based. More on the design: dose 1 mg/kg, route intravenous. The conditions noted are these: in vivo, read-out: Vdss. A digest of the protocol: as §2

For `O=C1CCCC2(CCN(c3cnc4ccccc4n3)CC2)N1Cc1ccccc1`, the Ki in data set [1] is 589 nM; in data set [2], 1480 nM.

In the case of `Cc1cc(C)nc(N2CCC3(CCCN(Cc4[nH]nnc4-c4ccccc4)C3=O)CC2)n1`, the Ki in data set [1] was 1.17 nM; in data set [2], 708 nM.

Consider `O=C1N(Cc2cccc3[nH]ccc23)CCCC12CCN(c1cnc3ccccc3n1)CC2`, for which the Ki was 77.6 nM in data set [1] and 550 nM in data set [2].

In the case of `Cc1cc(C)nc(N2CCC3(CCCN(Cc4cn(C)c5ccccc45)C3=O)CC2)n1`, the values for the inhibitory constant (Ki) in data set [1] and in data set [2] were 20.9 nM and 1450 nM, respectively.

For the compound `Cc1cc(C)nc(N2CCC3(CCCN(Cc4c[nH]c5ccccc45)C3=O)CC2)n1`, the Ki in data set [1] was 6.92 nM; in data set [2] it was 661 nM.

Regarding `Cc1cc(C)nc(N2CCC3(CCCN(Cc4n[nH]cc4-c4ccccc4)C3=O)CC2)n1`, the Ki is 3.89 nM in data set [1] and 776 nM in data set [2].

As to `Cc1ccnc(N2CCC3(CCCN(Cc4c[nH]c5ccccc45)C3=O)CC2)n1`, the Ki in data set [1] was 26.9 nM; in data set [2] it was 1410 nM.

Turning to `O=C1CCCC2(CCN(c3cnc4ccccc4n3)CC2)N1Cc1c[nH]c2ccccc12`, the Ki in data set [1] is 69.2 nM; in data set [2] it was 275 nM.

As for `Cc1cc(C)nc(N2CCC3(CCCN(Cc4c[nH]c5ncccc45)C3=O)CC2)n1`, the Ki in data set [1] was 16.2 nM; in data set [2], 1320 nM.

On to `Cc1ccc(C)c(CN2C(=O)CCCC23CCN(c2cnc4ccccc4n2)CC3)c1`, for which the values for the Ki in data set [1] and in data set [2] were 12.9 nM and 58.9 nM, respectively.

Consider `COc1ccc2[nH]cc(CN3CCCC4(CCN(c5nc(C)cc(C)n5)CC4)C3=O)c2c1`, for which the results for the Ki in data set [1] and in data set [2] were 0.166 nM and 20.4 nM, respectively.

In the case of `O=C1N(Cc2c[nH]c3ccccc23)CCCC12CCN(c1cnc3ccccc3n1)CC2`, the values for the Ki in data set [1] and in data set [2] were 61.7 nM and 288 nM, respectively.

For `O=C1N(Cc2ccccc2)CCCC12CCN(c1cnc3ccccc3n1)CC2`, the values for the Ki in data set [1] and in data set [2] were 182 nM and 1550 nM, respectively.

For `Cc1cc(C)nc(N2CCC3(CCCN(Cc4n[nH]c5ccccc45)C3=O)CC2)n1`, the Ki in data set [1] was 6.92 nM; in data set [2], 490 nM.

With `O=C1N(Cc2c[nH]c3ccccc23)CCCC12CCN(c1ncccn1)CC2`, the Ki in data set [1] was 550 nM. The pIC50 in data set [2] is recorded as greater than 5.

Consider `O=C1CCCC2(CCN(c3nc4ccccc4o3)CC2)N1Cc1cccc2[nH]ccc12`, for which the Ki in data set [1] was 3.16 nM; in data set [2], 18.6 nM.

For the compound `O=C1CCCC2(CCN(c3cnc4ccccc4n3)CC2)N1Cc1cccc2[nH]ccc12`, the bioavailability in data set [3] stood at 5%. Further, the concentration ratio (Kp) at 0.25 h in data set [4] was 0.2. In data set [5], this compound returned an AUC(0-inf) of 0.031 µM·h. This compound also gave a Cmax in data set [6] of 18 nM. Besides, the clearance in data set [7] was determined as 188 mL/min/kg. Further, the Vd in data set [8] stood at 3.1 L/kg. Moreover, the Ki in data set [1] was 0.457 nM; in data set [2], 9.12 nM.

Consider `Cc1cc(C)nc(N2CCC3(CCCN(Cc4nn(C)cc4-c4ccccc4)C3=O)CC2)n1`, for which the results for the Ki in data set [1] and in data set [2] were 17.4 nM and 813 nM, respectively.

Take `O=C1N(Cc2c[nH]c3ccccc23)CCCC12CCN(c1cnccn1)CC2`: the Ki in data set [1] was 309 nM. Further, the pIC50 in data set [2] is on record as greater than 5.

In the case of `Cc1cc(C)nc(N2CCC3(CCCN(Cc4nn(C)nc4-c4ccccc4)C3=O)CC2)n1`, the Ki in data set [1] is 4.57 nM; in data set [2], 759 nM.

`Cc1cc(C)nc(N2CCC3(CCCC(=O)N3Cc3cccc4[nH]ccc34)CC2)n1`: the Ki in data set [1] was 0.851 nM; in data set [2], 372 nM.

For the compound `O=C(Cc1ccccc1)N1CCCC12CCN(c1cnc3ccccc3n1)CC2`, the Ki in data set [1] is 186 nM; in data set [2], 955 nM.

Source of the values: ChEMBL document CHEMBL2434958, “Identification of a novel series of orexin receptor antagonists with a distinct effect on sleep architecture for the treatment of insomnia” (J Med Chem, 2013).
